From PubChem BioAssay
Most compounds without a hit are left out; they make up all but 2.8% or so of the library.
DENV2 CPE rescue = protects cells from dengue virus 2 cytopathic effect; DENV2-infected cells, cytopathic effect rescue, plate reader; CPE inhibition, % at 9.99 µM; 1.7% of 350,000 active; AID 651640; in the data active = CPE inhibition above about 20%, passing the limit was not always enough; inconclusive = no clear call, values can overlap the other calls; tested in BHK-21 cells
E-selectin induc = E-selectin induction on HUVECs; HUVEC E-selectin immunofluorescence imaging; normalized: neutral wells 0, TNF-alpha wells 100; 0.37% of 260,000 active; P16581; activation, % at 7.58 µM;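 active = mean E-selectin-positive cell signal at least 10% of the positive control, reached in at least 60% of replicates, without over 20% cell loss; inconclusive = no rule given, readout overlaps actives, possibly toxicity-flagged; inactive = the rest, including those meeting only one limit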
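Test system: HUVEC | Signal: Immunofluorescence imaging | Read-out: Percent E-selectin-positive cells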
SIRT5 block = sirtuin-5 (human) deacylase inhibition. Purified SirT5, succinyl-peptide AMC, trypsin-coupled fluorescence. AID 652115. 1.1% of 330,000 active. Q9NXA8. inhibition, % at 15 µM; in the data active = inhibition above about 15%; inconclusive = no clear call, values can overlap the other calls
Target sequence (Q9NXA8 whole entry, looked up): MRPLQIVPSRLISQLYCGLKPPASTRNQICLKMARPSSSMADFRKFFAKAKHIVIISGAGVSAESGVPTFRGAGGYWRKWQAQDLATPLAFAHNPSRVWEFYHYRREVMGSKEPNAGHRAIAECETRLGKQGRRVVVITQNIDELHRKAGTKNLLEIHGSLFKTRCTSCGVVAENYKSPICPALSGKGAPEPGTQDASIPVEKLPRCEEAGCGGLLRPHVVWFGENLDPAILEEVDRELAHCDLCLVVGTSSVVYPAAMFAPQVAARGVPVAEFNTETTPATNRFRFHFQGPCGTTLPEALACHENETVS
Large screens that a line does not name were inactive.

C[C@H](O)C#Cc1cnc2c(c1)C(=O)N([C@H](C)CO)C[C@H](C)[C@@H](CN(C)CC1CCCCC1)O2	none
COc1ccc(NC(=O)N(C)C[C@H]2Oc3c(NS(=O)(=O)c4cn(C)cn4)cccc3C(=O)N([C@H](C)CO)C[C@H]2C)cc1	E-selectin induc inconclusive
O=C(N/N=C/c1ccc(OC2CSC2)cc1)c1ccc(CN2CCOCC2)cc1	SIRT5 block 28
O=C(Nc1nccs1)[C@@H]1[C@@H](CO)[C@@H]2Cn3c(cccc3=O)[C@@H]2N1C(=O)C1CCCCC1	none
Cc1ccc(C)c(S(=O)(=O)N2CCCC2CNC(=O)C(=O)NCCc2ccco2)c1 (stereo not drawn)	none
COc1ccc(C#Cc2cnc3c(c2)C(=O)N([C@H](C)CO)C[C@@H](C)[C@H](CN(C)C(C)=O)O3)cc1	none
COc1ccc(NC(=O)Nc2ccc3c(c2)C(=O)N([C@@H](C)CO)C[C@H](C)[C@@H](CN(C)S(=O)(=O)c2ccc(Cl)cc2)OCCCC[C@H](C)O3)cc1	none (no result: E-selectin induc)
C[C@H]1CCCCO[C@H](CN(C)S(=O)(=O)c2ccccc2)[C@@H](C)CN([C@@H](C)CO)C(=O)c2cc(NC(=O)C3CCCCC3)ccc2O1	DENV2 CPE rescue inconclusive
CCOc1cc(OCC)cc(C(=O)N2CCC[C@H]2C(=O)N2CCC[C@H]2C(=O)NCc2ccc(F)cc2F)c1	none
Cc1ccc(-c2nnc(SCCC(=O)N3CCOCC3)o2)cc1	none
O=C(c1ccncc1)N1CC2(C1)[C@@H](c1ccccc1)[C@@H](CO)N2CC1CCCC1	SIRT5 block 18
O=C(C[C@H]1CC[C@@H]2[C@H](COC[C@H](O)CN2Cc2ccc(Oc3ccccc3)cc2)O1)N1CCCCC1	none
C[C@@H]1CCCCO[C@H](CN(C)C(=O)Nc2cccc3ccccc23)[C@H](C)CN([C@@H](C)CO)C(=O)c2cc(NS(=O)(=O)c3ccc(Cl)cc3)ccc2O1	none (no result: E-selectin induc)
O=C(CCN1CCCCC1)NCC[C@H]1CC[C@H](NC(=O)C2CCCC2)[C@H](CO)O1	none
COc1ncnc2c1ncn2CCCN1CCN(Cc2cccc3ccccc23)CC1	SIRT5 block 26.4
O=S(=O)(c1ccc(F)cc1)N1CCCCN2[C@@H](CO)[C@@H](c3ccc(C#CC4CCCC4)cc3)[C@@H]2C1	SIRT5 block 23 (no result: E-selectin induc)
CC(C)NC(=O)N(C)C[C@@H]1OCCCC[C@H](C)Oc2ccc(NC(=O)Nc3ccc(C(F)(F)F)cc3)cc2C(=O)N([C@H](C)CO)C[C@@H]1C	DENV2 CPE rescue inconclusive (no result: E-selectin induc)
Cc1ccc(S(=O)(=O)N[C@@H]2CC[C@@H](CC(=O)NCCCN(C)C)O[C@@H]2CO)cc1	none
CCC(=O)N1CC2(C1)[C@@H](c1ccc(-c3ccccc3OC)cc1)[C@@H](CO)N2C(C)=O	none
C[C@H]1CCCCO[C@H](CN(C)S(=O)(=O)c2ccc(Cl)cc2)[C@@H](C)CN([C@@H](C)CO)C(=O)c2cc(NC(=O)Cc3ccccc3)ccc2O1	DENV2 CPE rescue 108.7
COc1ccccc1S(=O)(=O)N1C[C@H](O)COC[C@H]2O[C@@H](CC(=O)O)CC[C@@H]21	none
Cc1cc(C)cc(NC(=O)c2ccc([N+](=O)[O-])o2)c1	none
C[C@@H]1CN([C@@H](C)CO)S(=O)(=O)c2ccc(-c3cccnc3)cc2O[C@@H]1CN(C)C(=O)C1CC1	none (no result: DENV2 CPE rescue, SIRT5 block)
CCC(=O)N1C[C@@H]2[C@H](c3ccccc31)[C@@H](CO)N2Cc1cc(F)ccc1F	none
CO[C@H]1CN(C)C(=O)c2cc(NC(=O)CC(F)(F)F)ccc2OC[C@H](C)N(C(C)=O)C[C@H]1C	none
CCS(=O)(=O)N1CC2(C1)[C@@H](c1ccccc1)[C@@H](CO)N2C(=O)C1CCCC1	none
COc1ccc2nc(C)cc(Nc3ccc(C)cc3)c2c1	none
Cc1ccc(C)c(S(=O)(=O)N2CCCCC2CCNC(=O)C(=O)NCCc2ccco2)c1 (stereo not drawn)	E-selectin induc 62
O=C(N/N=C\c1ccc([N+](=O)[O-])o1)c1cncc(Br)c1	SIRT5 block 21
COc1ccc2c3c(n(C)c2c1)[C@H](CO)NCC31CCN(S(=O)(=O)c2cccc(F)c2)CC1	none (no result: SIRT5 block)
Cc1cc2cc(CNC(=O)c3ccc(C)c([N+](=O)[O-])c3)ccc2[nH]1	none (no result: E-selectin induc)
Cc1cc(C(=O)Nc2cccc3c2O[C@H](CN(C)Cc2ccc(Oc4ccccc4)cc2)[C@H](C)CN([C@@H](C)CO)C3=O)n(C)n1	none
COc1cccc(CN2[C@H](CO)[C@H](c3ccccc3)C23CN(C(=O)C2CCCCC2)C3)c1	none
C[C@H](CO)N1C[C@H](C)[C@@H](CN(C)Cc2ccc3c(c2)OCO3)OCCCC[C@H](C)Oc2ccc(NC(=O)Nc3cccc4ccccc34)cc2C1=O	none (no result: SIRT5 block)
CCc1cc2c(cc3c(=O)n(CC(=O)N4CCN(C)CC4)ncn32)s1	none (no result: E-selectin induc)
CCCCOc1ccc(/C=C/C(=O)OCC(=O)N2CC(=O)Nc3ccccc32)cc1OCC	SIRT5 block 17 (no result: E-selectin induc)
O=C(C[C@@H]1C=C[C@H](NC(=O)Cc2ccccn2)[C@H](CO)O1)NCCc1ccccc1	none
C[C@@H]1CN([C@H](C)CO)S(=O)(=O)c2ccc(-c3cccnc3)cc2O[C@@H]1CN(C)C	none
C[C@H](CO)N1C[C@H](C)[C@H](CN(C)S(=O)(=O)c2ccccc2)Oc2ncc(-c3cccc(F)c3)cc2C1=O	none
O=C(C[C@@H]1CC[C@H]2[C@@H](COC[C@H](O)CN2C(=O)c2ccccc2F)O1)NCc1ccc(Cl)cc1	DENV2 CPE rescue inconclusive
CCCC#Cc1cnc2c(c1)C(=O)N([C@@H](C)CO)C[C@@H](C)[C@@H](CN(C)C(=O)NC1CCCC1)O2	none
CC1C=NC(S(=O)(=O)N2CC[C@@H]3[C@@H](CO)N(C)c4ccc(-c5ccc(F)cc5)cc4[C@@H]32)=N1 (stereo partly drawn)	DENV2 CPE rescue 21.3 (no result: SIRT5 block)
C[C@@H]1CN([C@H](C)CO)C(=O)Cc2cc(NS(=O)(=O)c3ccccc3)ccc2O[C@@H]1CN(C)Cc1ccc(Oc2ccccc2)cc1	DENV2 CPE rescue 30
O=C(O)c1cccc(NC(=O)c2cn(-c3ccccc3)nc2-c2cccc(Br)c2)c1	SIRT5 block 16 (no result: E-selectin induc)
CN1C(=O)c2cc(NC(=O)c3ccc(F)cc3)ccc2OC[C@H]2O[C@H](CC(=O)O)CC[C@H]21	DENV2 CPE rescue 35
CC(=O)N(C)C[C@@H]1Oc2ncc(-c3cncnc3)cc2C(=O)N([C@@H](C)CO)C[C@H]1C	none
C[C@H](CO)N1C[C@H](C)[C@@H](CN(C)C(=O)C2CCOCC2)Oc2ncc(C3=CCCCC3)cc2C1=O	DENV2 CPE rescue 45
O=C(CSc1nnc(-c2ccncc2)o1)Nc1cc(F)ccc1F	DENV2 CPE rescue 44 (no result: E-selectin induc)
